Measured values as given in ChEMBL document CHEMBL2331436, “Antimicrobial phenolics and unusual glycerides from Helichrysum italicum subsp. microphyllum” (2013).
In brackets after ≈: the same amount, converted by molar mass.

Assays:
Type in all cases: functional
[1] = system: Staphylococcus aureus; experiment: Antibacterial activity against Staphylococcus aureus ATCC 25923 after 18 hrs by MTT assay; settings: ATCC 25923, 18 h
Outline: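 Strain grown overnight at 37 °C on nutrient agar before assay. MIC by broth microdilution in Mueller-Hinton broth with 20 mg/L Ca2+ and 10 mg/L Mg2+. Agents in DMSO, diluted in MHB to a 512 mg/L stock, then serially diluted to a final 128−0.25 […]. Duplicates, 18 h at 37 °C, then 5 mg/L methanolic MTT for 30 min; colour read-out.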

[2] = system: Staphylococcus aureus; experiment: Antibacterial activity against epidemic methicillin-resistant Staphylococcus aureus EMRSA-16 after 18 hrs by MTT assay; settings: EMRSA-16, 18 h
Outline: (§1)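 MIC by broth microdilution in Mueller-Hinton broth with 20 mg/L Ca2+ and 10 mg/L Mg2+. Strains were grown overnight on nutrient agar at 37 °C. Agents were dissolved in DMSO, diluted in broth to a 512 mg/L stock, and serially diluted to a final 128−0.25 range with inoculum. Plates ran in duplicate for 18 h at 37 °C, then […] methanolic MTT for 30 min, scored by blue colour.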

[3] = system: Staphylococcus aureus; experiment: Antibacterial activity against epidemic methicillin-resistant Staphylococcus aureus EMRSA-15 after 18 hrs by MTT assay; settings: EMRSA-15, 18 h; outline: as §1
[4] = system: Staphylococcus aureus; experiment: Antibacterial activity against Staphylococcus aureus 1199B overexpressing NorA pump after 18 hrs by MTT assay; outline: as §1
[5] = system: Staphylococcus aureus; experiment: Antibacterial activity against Staphylococcus aureus RN4220 overexpressing MsrA macrolide efflux protein after 18 hrs by MTT assay; settings: RN4220, 18 h; outline: as §1
[6] = system: Staphylococcus aureus; experiment: Antibacterial activity against Staphylococcus aureus XU212 overexpressing TetK tetracycline efflux pump after 18 hrs by MTT assay; settings: XU212, 18 h; outline: as §1

## C=C(COC(=O)CC)[C@H]1Cc2cc(C(C)=O)ccc2O1 [PROPANOYLBITALIN A]
[1]
  MIC: > 128 mg/L
[2]
  MIC: > 128 mg/L
[3]
  MIC: > 128 mg/L
[4]
  MIC: > 128 mg/L
[5]
  MIC: > 128 mg/L
[6]
  MIC: > 128 mg/L

## COC(=O)/C=C/c1ccc(OC/C=C(\C)CCC=C(C)C)cc1
[1]
  MIC: > 128 mg/L
[2]
  MIC: > 128 mg/L
[3]
  MIC: > 128 mg/L
[4]
  MIC: > 128 mg/L
[5]
  MIC: > 128 mg/L
[6]
  MIC: > 128 mg/L

## CCCCCC(=O)C(c1c(O)c(CC=C(C)C)c(O)c(C(C)=O)c1O)c1c(O)c(CC)c(C)oc1=O (stereo unspecified)
[1]
  MIC: 8 mg/L (≈ 16 µM)
[2]
  MIC: 8 mg/L (≈ 16 µM)
[3]
  MIC: 16 mg/L (≈ 32 µM)
[4]
  MIC: 16 mg/L (≈ 32 µM)
[5]
  MIC: 8 mg/L (≈ 16 µM)
[6]
  MIC: 16 mg/L (≈ 32 µM)

## CCc1oc(=O)c(Cc2c(O)c(CC=C(C)C)c(O)c(C(C)=O)c2O)c(O)c1CC
[1]
  MIC: 1 mg/L (≈ 2.4 µM)
[2]
  MIC: 2 mg/L (≈ 4.8 µM)
[3]
  MIC: 2 mg/L (≈ 4.8 µM)
[4]
  MIC: 1 mg/L (≈ 2.4 µM)
[5]
  MIC: 2 mg/L (≈ 4.8 µM)
[6]
  MIC: 16 mg/L (≈ 38.4 µM)

## COC(=O)/C=C\c1ccc(OC/C=C(\C)CCC=C(C)C)cc1
[1]
  MIC: > 128 mg/L
[2]
  MIC: > 128 mg/L
[3]
  MIC: > 128 mg/L
[4]
  MIC: > 128 mg/L
[5]
  MIC: > 128 mg/L
[6]
  MIC: > 128 mg/L

## CCc1c(C)oc(=O)c(C(C)c2c(O)c(CC=C(C)C)c(O)c(C(C)=O)c2O)c1O (stereo unspecified)
[1]
  MIC: 64 mg/L (≈ 154 µM)
[2]
  MIC: 128 mg/L (≈ 307 µM)
[3]
  MIC: 128 mg/L (≈ 307 µM)
[4]
  MIC: 128 mg/L (≈ 307 µM)
[5]
  MIC: 128 mg/L (≈ 307 µM)
[6]
  MIC: > 128 mg/L

## C=C(COC(=O)CCC(C)C)[C@H]1Cc2cc(C(C)=O)ccc2O1
[1]
  MIC: > 128 mg/L
[2]
  MIC: > 128 mg/L
[3]
  MIC: > 128 mg/L
[4]
  MIC: > 128 mg/L
[5]
  MIC: > 128 mg/L
[6]
  MIC: > 128 mg/L

## CCc1oc(=O)c(Cc2c(O)c(C)c(CC)oc2=O)c(O)c1C [HELIPYRONE]
[1]
  MIC: 64 mg/L (≈ 200 µM)
[2]
  MIC: 128 mg/L (≈ 400 µM)
[3]
  MIC: > 128 mg/L
[4]
  MIC: > 128 mg/L
[5]
  MIC: 12 mg/L (≈ 37.5 µM)
[6]
  MIC: > 128 mg/L

## C=C(COC(=O)C(C)C)[C@H]1Cc2cc(C(C)=O)ccc2O1
[1]
  MIC: > 128 mg/L
[2]
  MIC: > 128 mg/L
[3]
  MIC: > 128 mg/L
[4]
  MIC: > 128 mg/L
[5]
  MIC: > 128 mg/L
[6]
  MIC: > 128 mg/L

## CCn1cc(C(=O)O)c(=O)c2cc(F)c(N3CCNCC3)cc21 [NORFLOXACIN]
[1]
  MIC: 0.5 mg/L (≈ 1.57 µM)
[2]
  MIC: 128 mg/L (≈ 401 µM)
[3]
  MIC: 0.5 mg/L (≈ 1.57 µM)
[4]
  MIC: 32 mg/L (≈ 100 µM)
[5]
  MIC: 0.5 mg/L (≈ 1.57 µM)
[6]
  MIC: 8 mg/L (≈ 25.1 µM)

## CCCc1oc(=O)c(C(c2ccccc2)c2c(O)c(CC=C(C)C)c(O)c(C(C)=O)c2O)c(O)c1C(C)C (stereo unspecified)
[1]
  MIC: 8 mg/L (≈ 15.4 µM)
[2]
  MIC: 8 mg/L (≈ 15.4 µM)
[3]
  MIC: 6 mg/L (≈ 11.5 µM)
[4]
  MIC: 16 mg/L (≈ 30.7 µM)
[5]
  MIC: 2 mg/L (≈ 3.84 µM)
[6]
  MIC: 4 mg/L (≈ 7.68 µM)

## C=C(COC(=O)C(C)CC)[C@H]1Cc2cc(C(C)=O)ccc2O1 (stereo partly specified)
[1]
  MIC: > 128 mg/L
[2]
  MIC: > 128 mg/L
[3]
  MIC: > 128 mg/L
[4]
  MIC: > 128 mg/L
[5]
  MIC: > 128 mg/L
[6]
  MIC: > 128 mg/L

## C=C(COC(=O)CCCCCCCC)[C@H]1Cc2cc(C(C)=O)ccc2O1 [NONANOYLBITALIN A]
[1]
  MIC: > 128 mg/L
[2]
  MIC: > 128 mg/L
[3]
  MIC: > 128 mg/L
[4]
  MIC: > 128 mg/L
[5]
  MIC: > 128 mg/L
[6]
  MIC: > 128 mg/L

## CCc1oc(OC)c(Cc2c(O)c(CC=C(C)C)c(O)c(C(C)=O)c2O)c(=O)c1C [METHYLARZANOL]
[1]
  MIC: > 128 mg/L
[2]
  MIC: > 128 mg/L
[3]
  MIC: > 128 mg/L
[4]
  MIC: > 128 mg/L
[5]
  MIC: > 128 mg/L
[6]
  MIC: > 128 mg/L

## CCc1oc(=O)c(Cc2c(O)c3c(c(C(C)=O)c2O)OC(C)(C)CC3)c(O)c1C [CYCLOARZANOL A]
[1]
  MIC: 32 mg/L (≈ 79.5 µM)
[2]
  MIC: > 128 mg/L
[3]
  MIC: 128 mg/L (≈ 318 µM)
[4]
  MIC: 128 mg/L (≈ 318 µM)
[5]
  MIC: 32 mg/L (≈ 79.5 µM)
[6]
  MIC: 128 mg/L (≈ 318 µM)

## CCc1oc(=O)c(Cc2c(O)c(CC=C(C)C)c(O)c(C(C)=O)c2O)c(O)c1C [ARZANOL]
[1]
  MIC: 1 mg/L (≈ 2.48 µM)
[2]
  MIC: 2 mg/L (≈ 4.97 µM)
[3]
  MIC: 4 mg/L (≈ 9.94 µM)
[4]
  MIC: 1 mg/L (≈ 2.48 µM)
[5]
  MIC: 2 mg/L (≈ 4.97 µM)
[6]
  MIC: 4 mg/L (≈ 9.94 µM)

## CCc1oc(=O)c(Cc2c(O)c(C(C)=O)c(O)c3c2OC(C)(C)CC3)c(O)c1C [CYCLOARZANOL B]
[1]
  MIC: > 128 mg/L
[2]
  MIC: > 128 mg/L
[3]
  MIC: > 128 mg/L
[4]
  MIC: > 128 mg/L
[5]
  MIC: > 128 mg/L
[6]
  MIC: > 128 mg/L

## C=C(COC(C)=O)[C@H]1Cc2cc(C(C)=O)ccc2O1
[1]
  MIC: > 128 mg/L
[2]
  MIC: > 128 mg/L
[3]
  MIC: > 128 mg/L
[4]
  MIC: > 128 mg/L
[5]
  MIC: > 128 mg/L
[6]
  MIC: > 128 mg/L

## C=C(COC(=O)CCCCCCC/C=C\CCCCCCCC)[C@H]1Cc2cc(C(C)=O)ccc2O1 [OLEOYLBITALIN A]
[1]
  MIC: > 128 mg/L
[2]
  MIC: > 128 mg/L
[3]
  MIC: > 128 mg/L
[4]
  MIC: > 128 mg/L
[5]
  MIC: > 128 mg/L
[6]
  MIC: > 128 mg/L

## CCC(C)C(=O)C(C)c1oc(=O)c(C)c(O)c1C (stereo unspecified) [MICROPYRONE]
[1]
  MIC: > 128 mg/L
[2]
  MIC: 128 mg/L (≈ 507 µM)
[3]
  MIC: > 128 mg/L
[4]
  MIC: > 128 mg/L
[5]
  MIC: 128 mg/L (≈ 507 µM)
[6]
  MIC: > 128 mg/L

## CCCc1oc(=O)c(C(C)c2c(O)c(CC=C(C)C)c(O)c(C(C)=O)c2O)c(O)c1C(C)C (stereo unspecified)
[1]
  MIC: 128 mg/L (≈ 279 µM)
[2]
  MIC: 128 mg/L (≈ 279 µM)
[3]
  MIC: 32 mg/L (≈ 69.8 µM)
[4]
  MIC: 32 mg/L (≈ 69.8 µM)
[5]
  MIC: 32 mg/L (≈ 69.8 µM)
[6]
  MIC: 128 mg/L (≈ 279 µM)
